Experimental data taken from ChEMBL document CHEMBL4680190, “Imidazo[2,1-b] [1,3,4]thiadiazoles with antiproliferative activity against primary and gemcitabine-resistant pancreatic cancer cells” (Eur J Med Chem, 2020).
Active and inactive are the calls of the source. The calls are words filed in the database; no cut-off is given here.

Columns and labels:
[1] = tested on: CAPAN-1; test: Antiproliferative activity against human Capan-1 cells assessed as reduction in cell growth incubated for 72 hrs by SRB assay; format: functional, cell-based; details: CAPAN-1, 72 h
In short: (§1)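 Cells were seeded in triplicate at 3×10³/well (Panc-1, Panc-1R, PDAC-3) or 5×10³/well (Capan-1) and preincubated 24 h at 37 °C. Fixation was cold TCA, staining 0.4% SRB, solubilisation Tris pH 8.8, read at 490/540 nm. Growth was taken versus vehicle, day-0 corrected, and IC50 fitted nonlinearly; three independent experiments, mean ± SEM.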

[2] = tested on: PANC-1; test: Antiproliferative activity against human Panc-1 cells assessed as reduction in cell growth incubated for 72 hrs by SRB assay; format: functional, cell-based; details: PANC-1, 72 h; in short: as §1
[3] = Antiproliferative activity against human SUIT-2 cells assessed as reduction in cell growth incubated for 72 hrs by SRB assay; format: functional, cell-based; details: SUIT-2, 72 h
In short: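 SUIT-2 cells seeded at 3 × 10³/well in triplicate and left 24 h at 37 °C. Cells were fixed with cold TCA, stained with 0.4% SRB in 1% acetic acid and dissolved in Tris pH 8.8. A490/A540 was read vs vehicle, corrected for day-0 OD. IC50 came from nonlinear curve fit; mean of three experiments.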

[4] = target: Focal adhesion kinase 1 (Homo sapiens) (UniProt Q05397); test: Inhibition of PTK2 in human CAPAN-1 cells assessed as inhibition of PTK2 phosphorylation at Y397 residue at 5XIC50 incubated for 24 hrs by western blot analysis; format: cell-based
[5] = target: Focal adhesion kinase 1 (Homo sapiens) (UniProt Q05397); test: Inhibition of PTK2 in human Panc-1 cells assessed as inhibition of PTK2 phosphorylation at Y397 residue at 5XIC50 incubated for 24 hrs by western blot analysis; format: cell-based
[6] = target: Focal adhesion kinase 1 (Homo sapiens) (UniProt Q05397); test: Inhibition of PTK2 in human SUIT-2 cells assessed as inhibition of PTK2 phosphorylation at Y397 residue at 5XIC50 incubated for 24 hrs by western blot analysis; format: cell-based
[7] = Antiproliferative activity against human PDAC-3 cells assessed as inhibition of cell growth incubated for 72 hrs by SRB assay; format: functional, cell-based; details: PDAC-3, 72 h; in short: as §1
[8] = Antiproliferative activity against gemicitabine-resistant human Panc-1R cells incubated for 72 hrs by SRB assay; format: functional, cell-based; details: PANC-1, 72 h; in short: as §1

Chain of Focal adhesion kinase 1 (Homo sapiens) (Q05397 2-1052 limits assumed): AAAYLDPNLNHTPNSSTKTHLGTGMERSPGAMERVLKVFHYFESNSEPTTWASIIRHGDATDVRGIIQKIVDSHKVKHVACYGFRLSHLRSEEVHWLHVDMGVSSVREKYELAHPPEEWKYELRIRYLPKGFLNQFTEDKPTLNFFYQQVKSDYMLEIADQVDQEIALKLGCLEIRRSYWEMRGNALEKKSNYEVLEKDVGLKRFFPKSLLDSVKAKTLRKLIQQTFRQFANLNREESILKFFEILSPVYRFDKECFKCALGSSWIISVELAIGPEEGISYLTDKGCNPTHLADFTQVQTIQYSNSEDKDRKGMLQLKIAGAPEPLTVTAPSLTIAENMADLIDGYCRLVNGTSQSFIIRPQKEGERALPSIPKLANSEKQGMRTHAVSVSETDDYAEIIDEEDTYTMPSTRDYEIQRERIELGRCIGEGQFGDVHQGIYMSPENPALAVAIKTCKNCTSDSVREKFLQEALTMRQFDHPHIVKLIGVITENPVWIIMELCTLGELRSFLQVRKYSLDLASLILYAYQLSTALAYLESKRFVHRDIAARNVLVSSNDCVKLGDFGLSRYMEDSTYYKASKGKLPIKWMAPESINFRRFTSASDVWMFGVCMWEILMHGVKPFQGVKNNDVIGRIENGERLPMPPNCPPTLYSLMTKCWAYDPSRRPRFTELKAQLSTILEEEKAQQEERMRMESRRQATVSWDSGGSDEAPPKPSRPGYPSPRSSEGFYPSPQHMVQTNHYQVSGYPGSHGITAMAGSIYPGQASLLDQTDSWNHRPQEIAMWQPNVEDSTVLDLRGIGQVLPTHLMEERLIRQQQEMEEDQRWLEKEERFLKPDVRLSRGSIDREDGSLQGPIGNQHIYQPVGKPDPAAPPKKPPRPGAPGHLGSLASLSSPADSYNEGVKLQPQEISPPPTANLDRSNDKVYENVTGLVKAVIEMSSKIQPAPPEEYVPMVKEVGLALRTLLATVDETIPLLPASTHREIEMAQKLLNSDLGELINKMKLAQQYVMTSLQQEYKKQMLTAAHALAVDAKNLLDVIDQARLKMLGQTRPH

| Structure (SMILES) | IC50 [1] [µM] | IC50 [2] [µM] | IC50 [3] [µM] | inhibition [4] | inhibition [5] | inhibition [6] | IC50 [7] [µM] | IC50 [8] [µM] |
| --- | --- | --- | --- | --- | --- | --- | --- | --- |
| COc1ccc(OC)c(-c2nc3sc(-c4cn(C)c5ccccc45)nn3c2C=O)c1 | 5.73 | > 16 | 12.5 |  |  |  |  |  |
| Cn1cc(-c2nn3cc(-c4ccsc4)nc3s2)c2ccccc21 |  |  |  | Active | Active | Active |  |  |
| Nc1ccn([C@@H]2O[C@H](CO)[C@@H](O)C2(F)F)c(=O)n1 [GEMCITABINE] | 0.02 | 0.15 | 0.01 |  |  |  | 0.03 | > 10 |
| O=c1[nH]cc(F)c(=O)[nH]1 [FLUOROURACIL] | 0.47 | 4.3 | 0.91 |  |  |  | 0.56 | 4.5 |
| O=Cc1c(-c2ccc(F)cc2)nc2sc(-c3c[nH]c4ccccc34)nn12 | 8.83 | 10.5 | 7.93 |  |  |  |  |  |
| COc1ccc(OC)c(-c2nc3sc(-c4c[nH]c5ccccc45)nn3c2C=O)c1 | > 16 | > 16 | 13 |  |  |  |  |  |
| COc1ccc(OC)c(-c2nc3sc(-c4c[nH]c5ccc(Br)cc45)nn3c2C=O)c1 | 8.24 | 10.6 | 8.7 |  |  |  |  |  |
| c1ccc2c(-c3nn4cc(-c5ccsc5)nc4s3)c[nH]c2c1 |  |  |  | Active | Active | Active |  |  |
| O=Cc1c(-c2ccccc2)nc2sc(-c3c[nH]c4ccccc34)nn12 | 10.5 | 12.4 | 9.56 |  |  |  |  |  |
| COc1cccc(-c2nc3sc(-c4c[nH]c5ccccc45)nn3c2C=O)c1 | > 16 | > 16 | 11.5 |  |  |  |  |  |
